We go through 21 molecules from ChEMBL document CHEMBL1133686, “6-Aminoquinolones as new potential anti-HIV agents” (J Med Chem, 2000).

Values joined by “and” are separate entries in the source; they are usually repeats but may differ in a detail not shown here. Equal values may be shown once. Bounds are passed on as bounds.

Test [1] concerns Human immunodeficiency virus 1. The experiment in a line: In vitro antiviral activity against HIV-1 IIIB in C8166 (human CD4) cells. In kind it is functional, organism-based. As to conditions: Human immunodeficiency virus 1, C8166. An outline of the steps:
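HIV-1 IIIB infection of C8166 cells, compounds from DMSO stocks of 25 mM or higher. EC50 is the drug concentration (μM) reducing reverse transcriptase activity of culture supernatants by 50%. Syncytium formation, gp120 ELISA and cytopathic-effect reduction were also scored. Values are the mean of at least three experiments run in triplicate.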

A further test has as its system C8166. The experiment in a line: Selectivity index in HIV-1 infected C8166 (human CD4) cells. It counts as functional. An outline of the steps: (§1)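 Selectivity index in C8166 cells, computed as the ratio of TC50 (concentration reducing cell growth by 50%) to EC50 (concentration reducing supernatant reverse transcriptase activity by 50% in HIV-1 IIIB-infected cultures).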

In another test the test system is C8166 (human). The experiment in a line: In vitro toxicity to C8166 (human CD4) cells.
The next test has as its system Herpes simplex virus 1. Briefly: Antiviral activity determined against herpes simplex virus type 1 (HSV-1) in vero cells. As to conditions: Herpes simplex virus 1, Vero.
Test [2] in a line: Toxicity which reduces cell growth by 50% against herpes simplex virus type 1 (HSV-1) in vero cells.
Test [3] can be described thus: Selectivity index expressed as ratio of TC50 (HIV-1) to EC50 (HIV-1) in C8166 cells. It counts as functional. In short, it runs like this: as §1

In turn, `COc1ccc(N2CCN(c3cc4c(cc3N)c(=O)c(C(=O)O)cn4C(C)(C)C)CC2)cc1` returned an EC50 in test [1] of 9.5 µM. This molecule also displayed an SI in the test on C8166 of 1.4. In addition, the TC50 with C8166 (human) came out at 13.8 µM.
With `COc1ccccc1N1CCN(c2cc3c(cc2N)c(=O)c(C(=O)O)cn3C(C)(C)C)CC1`, the EC50 with Herpes simplex virus 1 amounted to 33 µM; in test [1] it was 3.2 µM. In addition, the results for the TC50 (in test [2]; in the test on C8166 (human)) were 300 µM and 20 µM, respectively. The SI in the test with C8166 is 6 and 9.
Regarding `CC(C)(C)n1cc(C(=O)O)c(=O)c2cc(F)c(N3CCN(c4ccccn4)CC3)cc21`, the EC50 in test [1] was determined as 7.5 µM. Besides, the SI with C8166 worked out at 5. The TC50 in the test with C8166 (human) came out at 40 µM.
With `CC(C)(C)n1cc(C(=O)O)c(=O)c2cc(N)c(N3CCN(c4ncccn4)CC3)cc21`, a half-maximal effect in test [1] (EC50) was put at 9.48 µM. Further, the SI in the test with C8166 is 4. The same molecule had a TC50 with C8166 (human) of 42.6 µM.
The like results for `CC(C)(C)n1cc(C(=O)O)c(=O)c2cc(N)c(N3CCN(c4ccc(F)cc4)CC3)cc21` were, in that order, 8.44 µM, 1.2 and 10.7 µM.
For the molecule `CCOC(=O)c1cn(C(C)(C)C)c2cc(N3CCN(c4ccccn4)CC3)c(N)cc2c1=O`, the EC50 is more than 300 µM in the test on Herpes simplex virus 1 and 51.2 µM in test [1]. The TC50 is more than 300 µM in test [2] and 77.9 µM in the test on C8166 (human). Moreover, the SI in the test on C8166 was 1.5.
`Cc1c(N2CCc3ccccc3C2)c(N)cc2c(=O)c(C(=O)O)cn(C3CC3)c12` returned an EC50 in test [1] of 80 µM. In addition, in the test on C8166, the SI turned out to be 5. In addition, the TC50 in the test on C8166 (human) was 400 µM.
As for `Cn1cc(C(=O)O)c(=O)c2cc(N)c(N3CCN(c4ccccn4)CC3)cc21`, the SI (in test [3]; with C8166) was 70 each time. Besides, the results for the EC50 (in the test on Herpes simplex virus 1; in test [1]) were 30 µM and 0.1 µM, respectively. Moreover, the TC50 in test [2] was 270 µM; in the test on C8166 (human) it was 7 µM.
As to `Cc1c(N2CCC(C)CC2)c(N)cc2c(=O)c(C(=O)O)cn(C3CC3)c12`, the EC50 in test [1] stood at 20 µM. In addition, the SI with C8166 stood at 4. This molecule also gave a TC50 in the test on C8166 (human) of 80 µM.
With `Nc1cc2c(=O)c(C(=O)O)cn(C3CC3)c2cc1N1CCN(c2ccccn2)CC1`, the EC50 in the test with Herpes simplex virus 1 amounted to 38 µM; in test [1] it was 0.7 µM. Moreover, the TC50 in test [2] worked out at 95 µM; in the test on C8166 (human), 9 µM.
Consider `CCOC(=O)c1cn(C)c2cc(N3CCN(c4ccccn4)CC3)c(N)cc2c1=O`, for which the results for the EC50 (in the test on Herpes simplex virus 1; in test [1]) were more than 300 µM and 37 µM, respectively. Also, the TC50 in test [2] was more than 300 µM; in the test on C8166 (human), 57 µM. This molecule had an SI with C8166 of 1.5.
On to `Cc1c(N2CCN(c3ccccn3)CC2)c(N)cc2c(=O)c(C(=O)O)cn(C)c12`, for which the EC50 in test [1] was 7.5 µM. In the test on C8166, the SI is 6. In addition, the TC50 with C8166 (human) turned out to be 46.2 µM.
In the case of `Cn1cc(C(=O)O)c(=O)c2cc(F)c(N3CCN(c4ccccn4)CC3)cc21`, in test [1], the EC50 was determined as 1.3 µM. This molecule also showed an SI in the test on C8166 of 5. This molecule also had a TC50 in the test with C8166 (human) of 7 µM.
In test [1], `Nc1cc2c(=O)c(C(=O)O)cn(N3CCN(c4ccccn4)CC3)c2cc1Cl` had a concentration giving a half-maximal response (EC50) of 500 µM. This molecule returned an SI in the test with C8166 of more than 2. Also, in the test with C8166 (human), the TC50 was more than 1000 µM.
The like results for `CNc1cc2c(=O)c(C(=O)O)cn(C)c2cc1N1CCN(c2ccccn2)CC1` were, in that order, 3.5 µM, 5 and 19.5 µM.
Turning to `O=C(O)c1cn(C2CC2)c2cc(N3CCN(c4ccccn4)CC3)c(F)cc2c1=O`, in test [1], the EC50 worked out at 5 µM. The SI with C8166 came to 13. The molecule further returned a TC50 in the test on C8166 (human) of 65 µM.
With `CC(C)(C)n1cc(C(=O)O)c(=O)c2cc(N)c(N3CCN(c4ccccn4)CC3)cc21`, the EC50 with Herpes simplex virus 1 was determined as 82 µM; in test [1], 2 µM. Further, the TC50 in test [2] came out at 290 µM; in the test on C8166 (human), 8.1 µM. For the same molecule, the SI with C8166 came out at 4.
`CC(C)(C)n1cc(C(=O)O)c(=O)c2cc(N)c(N3CCc4ccccc4C3)cc21`: in test [1], a half-maximal effect (EC50) was put at 40 µM. For the same molecule, the SI in the test with C8166 is 2. In addition, the TC50 with C8166 (human) was determined as 80 µM.
In test [1], `O=C(O)c1cn(C2CC2)c2cc(N3CCNCC3)c(F)cc2c1=O` [CIPROFLOXACIN] gave an EC50 of 100 µM. This molecule gave an SI in the test with C8166 of 1.6. Further, the TC50 in the test with C8166 (human) was found to be 160 µM.
As to `CN1CCN(c2c(F)cc3c(=O)c(C(=O)O)cn4c3c2SCC4)CC1` [RUFLOXACIN], the EC50 in test [1] is 200 µM. Further, the SI with C8166 was 2. This molecule yielded a TC50 in the test with C8166 (human) of 400 µM.
For the molecule `Cc1cn([C@H]2C[C@H](N=[N+]=[N-])[C@@H](CO)O2)c(=O)[nH]c1=O` [ZIDOVUDINE], the EC50 in test [1] is 0.02 µM. The same molecule registered an SI with C8166 of 25000. Further, in the test with C8166 (human), the TC50 stood at 500 µM.
